From ChEMBL document CHEMBL1124057, “Synthesis of arginine-vasopressins, modified in positions 1 and 2, as antagonists of the vasopressor response to the parent hormone” (J Med Chem, 1988)
*1 amine or outer side, *2 acyl side, *3 side chain or, on linkers, in order; H or OH if unused. Where a SMILES comes first, the peptide text is derived from it. Bridges are numbered along the chain shown (N, C = ends). [ ]: non-standard residue; d: D form. X9 = O=C(CC1(S[*:3])CCC(c2ccccc2)CC1)[C@H](Cc1ccc(O)cc1)N([C@@H](Cc1ccccc1)C(=O)[*:2])[*:1]; X5 = CN1CCC(CC(=O)[C@H](Cc2ccc(O)cc2)N([C@@H](Cc2ccccc2)C(=O)[*:2])[*:1])(S[*:3])CC1; X8 = CC1CCC(CC(=O)[C@H](Cc2ccc(O)cc2)N([C@@H](Cc2ccccc2)C(=O)[*:2])[*:1])(S[*:3])CC1; X1 = CC(C)(C)C1CCC(CC(=O)[*:1])(S[*:2])CC1; X4 = O=C(CC1(S[*:2])CCC(c2ccccc2)CC1)[*:1]; X2 = CC1CCC(CC(=O)[*:1])(S[*:2])CC1; X3 = CN1CCC(CC(=O)[*:1])(S[*:2])CC1; X6 = O=C(CC1(S[*:2])CCCCC1)[*:1]

Legend:
Rattus norvegicus [1] = assay: Agonistic activity was determined according to a four-point dosage schedule in anesthetized rat (vasopressor assay); format: functional
Rattus norvegicus [2] = organism: Rattus norvegicus; assay: Antagonist activity expressed as the effective dose that reduces the response to 2x units to equal response to 1x units of agonist (vasopressor assay); format: functional
Summary of the method: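 Vasopressor antagonism measured in anesthetized, dibenamine-treated rats, with arginine-vasopressin (408 IU/mg) as the challenging agonist. Potency is given as the effective dose (ED), the antagonist dose in nmol/kg body weight.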

Rattus norvegicus [3] = assay: Antidiuretic potency was tested in rat by intravenous injection and the change of conductivity of secreted urine was measured (agonistic experiment); format: functional
Summary of the method: (§1)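 Antidiuretic assay in anesthetized female Sprague-Dawley rats, with compounds given by intravenous injection. The change in conductivity of secreted urine was the effect parameter in both agonist and antagonist runs. Arginine-vasopressin (408 IU/mg) was the standard for agonism and the agonist in antagonism runs.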

[4] = The time for complete recovery of the AVP effect was measured; format: ADME
Rattus norvegicus [5] = assay: Antidiuretic potency was tested in rat by intravenous injection and the change of conductivity of secreted urine was measured (antagonistic experiment); format: functional; summary of the method: as §1
Rattus norvegicus [6] = assay: Antidiuretic potency was tested in rat by intravenous injection and the change of conductivity of secreted urine was measured (antagonistic experiment); Weak, inconsistent; format: functional, organism-based; summary of the method: as §1

Compound | Agonism (Rattus norvegicus [1]) | ED (Rattus norvegicus [2]) | Agonism (Rattus norvegicus [3]) | Time [4] | other results
COc1ccc(C[C@@H]2NC(=O)CC3(CCC(c4ccccc4)CC3)SSC[C@@H](C(=O)N3CCC[C@H]3C(=O)N[C@@H](CCCN=C(N)N)C(=O)NCC(N)=O)NC(=O)[C@H](CC(N)=O)NC(=O)[C@H](CCC(N)=O)NC(=O)[C@H](Cc3ccccc3)NC2=O)cc1 (some centres undefined) (Y(Me)FQNCPRG-NH2; linker N-5 via X4) [listing 1 of 2 here] | 0 IU mg-1 | 2 nmol/kg | 1.6 IU mg-1 | – | –
CC1CCC2(CC1)CC(=O)N[C@@H](Cc1ccc(O)cc1)C(=O)N[C@@H](Cc1ccccc1)C(=O)N[C@@H](CCC(N)=O)C(=O)N[C@@H](CC(N)=O)C(=O)N[C@H](C(=O)N1CCC[C@H]1C(=O)N[C@@H](CCCN=C(N)N)C(=O)NCC(N)=O)CSS2 (some centres undefined) (YFQNCPRG-NH2; linker N-5 via X2) [listing 1 of 2 here] | – | – | – | 214 min | –
CC1CCC2(CC1)CC(=O)N[C@@H](Cc1ccc(O)cc1)C(=O)N[C@@H](Cc1ccccc1)C(=O)N[C@@H](CCC(N)=O)C(=O)N[C@@H](CC(N)=O)C(=O)N[C@H](C(=O)N1CCC[C@H]1C(=O)N[C@@H](CCCN=C(N)N)C(=O)NCC(N)=O)CSS2 (some centres undefined) (YFQNCPRG-NH2; linker N-5 via X2) [listing 2 of 2 here] | 0 IU mg-1 | 1.04 nmol/kg | 0.14 IU mg-1 | – | –
COc1ccc(C[C@@H]2NC(=O)CC3(CCCCC3)SSC[C@@H](C(=O)N3CCC[C@H]3C(=O)N[C@@H](CCCN=C(N)N)C(=O)NCC(N)=O)NC(=O)[C@H](CC(N)=O)NC(=O)[C@H](CCC(N)=O)NC(=O)[C@H](Cc3ccccc3)NC2=O)cc1 (Y(Me)FQNCPRG-NH2; linker N-5 via X6) [listing 1 of 2 here] | 0 IU mg-1 | – | – | – | –
COc1ccc(C[C@@H]2NC(=O)CC3(CCC(C)CC3)SSC[C@@H](C(=O)N3CCC[C@H]3C(=O)N[C@@H](CCCN=C(N)N)C(=O)NCC(N)=O)NC(=O)[C@H](CC(N)=O)NC(=O)[C@H](CCC(N)=O)NC(=O)[C@H](Cc3ccccc3)NC2=O)cc1 (some centres undefined) (Y(Me)FQNCPRG-NH2; linker N-5 via X2) [listing 1 of 2 here] | 0 IU mg-1 | 1.5 nmol/kg | 0.7 IU mg-1 | – | Antagonism (Rattus norvegicus [5]): 0
CC(C)(C)C1CCC2(CC1)CC(=O)N[C@@H](Cc1ccc(O)cc1)C(=O)N[C@@H](Cc1ccccc1)C(=O)N[C@@H](CCC(N)=O)C(=O)N[C@@H](CC(N)=O)C(=O)N[C@H](C(=O)N1CCC[C@H]1C(=O)N[C@@H](CCCN=C(N)N)C(=O)NCC(N)=O)CSS2 (some centres undefined) (YFQNCPRG-NH2; linker N-5 via X1) [listing 1 of 2 here] | – | – | – | 125 min | –
COc1ccc(C[C@@H]2NC(=O)CC3(CCC(C)CC3)SSC[C@@H](C(=O)N3CCC[C@H]3C(=O)N[C@@H](CCCN=C(N)N)C(=O)NCC(N)=O)NC(=O)[C@H](CC(N)=O)NC(=O)[C@H](CCC(N)=O)NC(=O)[C@H](Cc3ccccc3)NC2=O)cc1 (some centres undefined) (Y(Me)FQNCPRG-NH2; linker N-5 via X2) [listing 2 of 2 here] | – | – | – | > 140 min | –
COc1ccc(C[C@@H]2NC(=O)CC3(CCC(c4ccccc4)CC3)SSC[C@@H](C(=O)N3CCC[C@H]3C(=O)N[C@@H](CCCN=C(N)N)C(=O)NCC(N)=O)NC(=O)[C@H](CC(N)=O)NC(=O)[C@H](CCC(N)=O)NC(=O)[C@H](Cc3ccccc3)NC2=O)cc1 (some centres undefined) (Y(Me)FQNCPRG-NH2; linker N-5 via X4) [listing 2 of 2 here] | – | – | – | > 180 min | –
NC(=O)CC[C@@H]1NC(=O)[C@H](Cc2ccccc2)NC(=O)[C@H](Cc2ccc(O)cc2)NC(=O)CC2(CCC(c3ccccc3)CC2)SSC[C@@H](C(=O)N2CCC[C@H]2C(=O)N[C@@H](CCCN=C(N)N)C(=O)NCC(N)=O)NC(=O)[C@H](CC(N)=O)NC1=O (some centres undefined) (YFQNCPRG-NH2; linker N-5 via X4) [listing 1 of 2 here] | – | – | – | > 180 min | –
COc1ccc(C[C@@H]2NC(=O)CC3(CCN(C)CC3)SSC[C@@H](C(=O)N3CCC[C@H]3C(=O)N[C@@H](CCCN=C(N)N)C(=O)NCC(N)=O)NC(=O)[C@H](CC(N)=O)NC(=O)[C@H](CCC(N)=O)NC(=O)[C@H](Cc3ccccc3)NC2=O)cc1 (Y(Me)FQNCPRG-NH2; linker N-5 via X3) [listing 1 of 2 here] | – | – | – | 110 min | –
CC(C)(C)C1CCC2(CC1)CC(=O)N[C@@H](Cc1ccc(O)cc1)C(=O)N[C@@H](Cc1ccccc1)C(=O)N[C@@H](CCC(N)=O)C(=O)N[C@@H](CC(N)=O)C(=O)N[C@H](C(=O)N1CCC[C@H]1C(=O)N[C@@H](CCCN=C(N)N)C(=O)NCC(N)=O)CSS2 (some centres undefined) (YFQNCPRG-NH2; linker N-5 via X1) [listing 2 of 2 here] | 0.04 IU mg-1 | 2 nmol/kg | 0.13 IU mg-1 | – | Antagonism (Rattus norvegicus [5]): 0
NC(=O)CC[C@@H]1NC(=O)[C@H](Cc2ccccc2)NC(=O)[C@H](Cc2ccc(O)cc2)NC(=O)CC2(CCC(c3ccccc3)CC2)SSC[C@@H](C(=O)N2CCC[C@H]2C(=O)N[C@@H](CCCN=C(N)N)C(=O)NCC(N)=O)NC(=O)[C@H](CC(N)=O)NC1=O (some centres undefined) (YFQNCPRG-NH2; linker N-5 via X4) [listing 2 of 2 here] | 0 IU mg-1 | 2 nmol/kg | 0.44 IU mg-1 | – | –
COc1ccc(C[C@@H]2NC(=O)CC3(CCC(C(C)(C)C)CC3)SSC[C@@H](C(=O)N3CCC[C@H]3C(=O)N[C@@H](CCCN=C(N)N)C(=O)NCC(N)=O)NC(=O)[C@H](CC(N)=O)NC(=O)[C@H](CCC(N)=O)NC(=O)[C@H](Cc3ccccc3)NC2=O)cc1 (some centres undefined) (Y(Me)FQNCPRG-NH2; linker N-5 via X1) [listing 1 of 2 here] | 0 IU mg-1 | 1 nmol/kg | 0.095 IU mg-1 | – | Antagonism (Rattus norvegicus [5]): 0
NC(=O)CC[C@@H]1NC(=O)[C@H](Cc2ccccc2)N[C@@H](Cc2ccc(O)cc2)C(=O)CC2(CCC(c3ccccc3)CC2)SSC[C@@H](C(=O)N2CCC[C@H]2C(=O)N[C@@H](CCCN=C(N)N)C(=O)NCC(N)=O)NC(=O)[C@H](CC(N)=O)NC1=O (some centres undefined) (H-[X9]QNCPRG-NH2; disulfide 1-4) | – | – | – | – | Antagonism (Rattus norvegicus [6]): Weak
COc1ccc(C[C@@H]2NC(=O)CC3(CCCCC3)SSC[C@@H](C(=O)N3CCC[C@H]3C(=O)N[C@@H](CCCN=C(N)N)C(=O)NCC(N)=O)NC(=O)[C@H](CC(N)=O)NC(=O)[C@H](CCC(N)=O)NC(=O)[C@H](Cc3ccccc3)NC2=O)cc1 (Y(Me)FQNCPRG-NH2; linker N-5 via X6) [listing 2 of 2 here] | – | – | – | 126 min | –
COc1ccc(C[C@@H]2NC(=O)CC3(CCN(C)CC3)SSC[C@@H](C(=O)N3CCC[C@H]3C(=O)N[C@@H](CCCN=C(N)N)C(=O)NCC(N)=O)NC(=O)[C@H](CC(N)=O)NC(=O)[C@H](CCC(N)=O)NC(=O)[C@H](Cc3ccccc3)NC2=O)cc1 (Y(Me)FQNCPRG-NH2; linker N-5 via X3) [listing 2 of 2 here] | 0 IU mg-1 | 3.6 nmol/kg | 0.23 IU mg-1 | – | –
CN1CCC2(CC1)CC(=O)[C@H](Cc1ccc(O)cc1)N[C@@H](Cc1ccccc1)C(=O)N[C@@H](CCC(N)=O)C(=O)N[C@@H](CC(N)=O)C(=O)N[C@H](C(=O)N1CCC[C@H]1C(=O)N[C@@H](CCCN=C(N)N)C(=O)NCC(N)=O)CSS2 (H-[X5]QNCPRG-NH2; disulfide 1-4) | 0.4 IU mg-1 | 0 nmol/kg | 0.87 IU mg-1 | – | Antagonism (Rattus norvegicus [5]): 0
COc1ccc(C[C@@H]2NC(=O)CC3(CCC(C(C)(C)C)CC3)SSC[C@@H](C(=O)N3CCC[C@H]3C(=O)N[C@@H](CCCN=C(N)N)C(=O)NCC(N)=O)NC(=O)[C@H](CC(N)=O)NC(=O)[C@H](CCC(N)=O)NC(=O)[C@H](Cc3ccccc3)NC2=O)cc1 (some centres undefined) (Y(Me)FQNCPRG-NH2; linker N-5 via X1) [listing 2 of 2 here] | – | – | – | > 115 min | –
CC1CCC2(CC1)CC(=O)[C@H](Cc1ccc(O)cc1)N[C@@H](Cc1ccccc1)C(=O)N[C@@H](CCC(N)=O)C(=O)N[C@@H](CC(N)=O)C(=O)N[C@H](C(=O)N1CCC[C@H]1C(=O)N[C@@H](CCCN=C(N)N)C(=O)NCC(N)=O)CSS2 (some centres undefined) (H-[X8]QNCPRG-NH2; disulfide 1-4) | – | – | – | – | Antagonism (Rattus norvegicus [6]): Weak
